The source of these data is ChEMBL document CHEMBL1671657, “MurF inhibitors with antibacterial activity: effect on muropeptide levels” (Antimicrob Agents Chemother, 2009).

Broadly, the MIC is the smallest concentration in the dilution series that meets the test's criterion for growth inhibition. The IC50 is the midpoint of a concentration-inhibition curve. Low values mean greater potency in that assay, high ones weaker potency in that assay.

In brackets after ≈: the same amount, converted by molar mass. Activity calls are given as the source filed them. Bridge positions count the residues as written; N and C are the ends. Square brackets hold non-standard residues; d marks the D form. Peptide text beside a SMILES is read from it. Dab = NCC[C@H](N)C(=O)O

One experiment has as its system Enterococcus faecalis. As to the kind of experiment: Antimicrobial activity against Enterococcus faecalis ATCC 29212 by broth microdilution method. Format: functional. A digest of the protocol: (§1)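 MICs by CLSI broth microdilution. Where polymyxin B nonapeptide was included, it was present at 2 μg/ml alongside the test compound.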
Background: Broth dilution looks for growth in wells or tubes with falling amounts of substance.

Experiment [1] concerns Staphylococcus aureus. As to the kind of experiment: Antimicrobial activity against Staphylococcus aureus ATCC 29213 by broth microdilution method. It counts as functional. The method in brief: as §1
For experiment [2], the system named is Escherichia coli. As to the kind of experiment: Antimicrobial activity against Escherichia coli ATCC 25922 by broth microdilution method. Format: functional. The method in brief:
as §1

For experiment [3], the system named is Escherichia coli. As to the kind of experiment: Inhibition of LPS-deficient Escherichia coli OC2530 MurF harboring pASK plasmid assessed as UDP-MurNAc-pentapeptide product level at 2 times MIC by HPLC (Rvb =880 +/- 17 mAU). The method in brief:
(§2)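 Compound added at 2× MIC from 500× stock (DMSO control). After 30 min, muropeptides extracted and quantified by HPLC peak area (mAU); representative of two independent experiments.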

In experiment [4] the test system is Staphylococcus aureus. As to the kind of experiment: Antimicrobial activity against methicillin-resistant Staphylococcus aureus OC3726 by broth microdilution method. It counts as functional. A digest of the protocol: (§3)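 CLSI broth microdilution MIC; strains from the sponsor's in-house collection.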
Experiment [5] relates to Staphylococcus aureus. As to the kind of experiment: Antimicrobial activity against methicillin-resistant Staphylococcus aureus OC2878 by broth microdilution method. Format: functional. A digest of the protocol: as §3
Experiment [6] deals with Escherichia coli. As to the kind of experiment: Inhibition of LPS-deficient Escherichia coli OC2530 MurF assessed as UDP-MurNAc-pentapeptide product level at 2 times MIC by HPLC (reference value: 1 mAU).
The test system of experiment [7] is Escherichia coli. Put plainly: Inhibition of LPS-deficient Escherichia coli OC2530 MurF harboring pMurF plasmid assessed as UDP-MurNAc-pentapeptide product level at 2 times MIC by HPLC (reference value: 2674 +/- 696 mAU). The method in brief:
as §2

In experiment [8] the test system is Escherichia coli. Put plainly: Inhibition of LPS-deficient Escherichia coli OC2530 MurF harboring pMurF plasmid assessed as UDP-MurNAc-tripeptide substrate level at 2 times MIC by HPLC (reference value: 220 +/- 65 mAU). The method in brief: as §2
For experiment [9], the system named is Escherichia coli. Put plainly: Antimicrobial activity against LPS-deffective Escherichia coli OC2530 assessed as cell aggregation at 0.5 times MIC by light microscopy relative to untreated control. It counts as functional, organism-based. A digest of the protocol: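 Cells were fixed on a glass slide under a coverslip and viewed by light microscopy at ×100/×1.25 oil immersion. Representative images were taken.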

Experiment [10] has as its system Escherichia coli. Put plainly: Antimicrobial activity against LPS-deffective Escherichia coli OC2530 by broth microdilution method. It counts as functional. The method in brief:
as §1

Experiment [11] has as its system Staphylococcus aureus. Put plainly: Antimicrobial activity against Staphylococcus aureus OC4172 by broth microdilution method. It counts as functional. A digest of the protocol: as §1
Experiment [12] deals with Escherichia coli. Put plainly: Antimicrobial activity against Escherichia coli OC2605 by broth microdilution method. Format: functional. The method in brief:
as §3

The subject of experiment [13] is Staphylococcus aureus. As to the kind of experiment: Inhibition of Staphylococcus aureus ATCC 29213 MurF assessed as UDP-MurNAc-tripeptide substrate level at 2 times MIC by HPLC (reference value: 1 mAU). A digest of the protocol:
(§4)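 After 30 min, muropeptides were extracted and quantified by HPLC peak area, normalized to the control. The HPLC detection limit was 12 mAU. Results are representative of two independent experiments.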

The test system of the next experiment is Enterococcus faecium. Put plainly: Antimicrobial activity against Enterococcus faecium OC3312 by broth microdilution method. Format: functional. A digest of the protocol: as §1
The test system of experiment [14] is Escherichia coli. As to the kind of experiment: Inhibition of LPS-deficient Escherichia coli OC2530 MurF harboring pASK plasmid assessed as UDP-MurNAc-tripeptide substrate level at 2 times MIC by HPLC (reference value: 63 +/- 4 mAU). A digest of the protocol:
as §2

Experiment [15] has as its system Escherichia coli. Put plainly: Bactericidal activity against LPS-deffective Escherichia coli OC2530 at 2 times MIC by CFU quantitation.
In experiment [16] the test system is Escherichia coli. Put plainly: Inhibition of LPS-deficient Escherichia coli OC2530 MurF assessed as UDP-MurNAc-tripeptide substrate level at 2 times MIC by HPLC (reference value: 1 mAU).
The test system of experiment [17] is Escherichia coli. As to the kind of experiment: Antimicrobial activity against Escherichia coli OC9040 by broth microdilution method. It counts as functional. A digest of the protocol:
as §1

For experiment [18], the system named is Staphylococcus aureus. As to the kind of experiment: Bacteriostatic activity against Staphylococcus aureus ATCC 29213 at 2 times MIC. Format: functional, organism-based.
Experiment [19] deals with Staphylococcus aureus. As to the kind of experiment: Inhibition of Staphylococcus aureus ATCC 29213 MurF assessed as UDP-MurNAc-pentapeptide product level at 2 times MIC by HPLC (reference value: 1 mAU). The method in brief:
as §4

The test system of experiment [20] is Escherichia coli. Put plainly: Antimicrobial activity against LPS-deffective Escherichia coli OC2530 harboring pASK plasmid by broth microdilution method in presence of chloramphenicol. It counts as functional. A digest of the protocol:
(§5)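 CLSI broth microdilution MIC for OC2530 carrying plasmid (empty pASK or pMurF). Medium contained chloramphenicol 3 μg/ml to keep the plasmid and AHT 100 ng/ml to induce MurF expression.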

Experiment [21] has as its system Escherichia coli. As to the kind of experiment: Antimicrobial activity against LPS-deffective Escherichia coli OC2530 harboring pMurF plasmid by broth microdilution method in presence of chloramphenicol. Format: functional. The method in brief: as §5
Experiment [22] concerns Staphylococcus aureus. Put plainly: Inhibition of Staphylococcus aureus ATCC 29213 MurF assessed as UDP-MurNAc-pentapeptide product level at MIC by HPLC ([…]).
Experiment [23] relates to Staphylococcus aureus. As to the kind of experiment: Antimicrobial activity against Staphylococcus aureus ATCC 29213 assessed as growth inhibition. Format: functional, organism-based.
Experiment [24] is described as follows: Inhibition of Escherichia coli MurF.
In experiment [25] the test system is Staphylococcus aureus. Put plainly: Inhibition of Staphylococcus aureus ATCC 29213 MurF assessed as UDP-MurNAc-tripeptide substrate level at 4 times MIC by HPLC (reference value: 1 mAU). A digest of the protocol:
as §4

The test system of experiment [26] is Staphylococcus aureus. As to the kind of experiment: Inhibition of Staphylococcus aureus ATCC 29213 MurF assessed as UDP-MurNAc-pentapeptide product level at 4 times MIC by HPLC (reference value: 1 mAU). The method in brief:
as §4

Experiment [27] has as its system Staphylococcus aureus. Put plainly: Inhibition of Staphylococcus aureus ATCC 29213 MurF assessed as UDP-MurNAc-tripeptide substrate level at MIC by HPLC (reference value: 1 mAU). The method in brief: as §4
Experiment [28] has as its system Staphylococcus aureus. As to the kind of experiment: Antimicrobial activity against Staphylococcus aureus ATCC 29213 assessed as cell lysis. Format: functional, organism-based.

As to `N[C@@H]1CONC1=O` [CYCLOSERINE], the MIC is 128 µg/mL (≈ 1250 µM) in the experiment on Enterococcus faecalis; 32 µg/mL (≈ 313 µM) in the experiment on Staphylococcus aureus [1]; 32 µg/mL (≈ 313 µM) with Escherichia coli [2]; 32 µg/mL (≈ 313 µM) against Staphylococcus aureus [4]; 64 µg/mL (≈ 627 µM) against Staphylococcus aureus [5]; 64 µg/mL (≈ 627 µM) against Escherichia coli [10]. Also, the MIC with Staphylococcus aureus [11] is 32 µg/mL (≈ 313 µM); in the experiment with Escherichia coli [12], 16 µg/mL (≈ 157 µM); against Enterococcus faecium it was 64 µg/mL (≈ 627 µM); against Escherichia coli [17] it was 32 µg/mL (≈ 313 µM); in the experiment with Escherichia coli [20], 64 µg/mL; in the experiment on Escherichia coli [21], 64 µg/mL. For the same compound, the Activity in the experiment on Escherichia coli [3] was determined as 146 mAU; in the experiment with Escherichia coli [7], 181 mAU; with Escherichia coli [8], 5090 mAU; in the experiment with Escherichia coli [14], 2260 mAU. Besides, the Activity (fold of control) is 0.12 in the experiment with Escherichia coli [6], above 100 with Staphylococcus aureus [13], 30 in the experiment with Escherichia coli [16] and 0.33 in the experiment with Staphylococcus aureus [19]. For the same compound, the outcome in the experiment with Escherichia coli [9], in the experiment on Escherichia coli [15] and with Staphylococcus aureus [18] was Active.

For the compound `COc1ccc2nc(OC)c([C@@H](c3ccccc3)[C@](O)(CCc3ccccc3)CCN(C)C)cc2c1`, the minimal inhibitory concentration (MIC) against Enterococcus faecalis was 8 µg/mL (≈ 16.5 µM); against Staphylococcus aureus [1], 8 µg/mL (≈ 16.5 µM); in the experiment with Escherichia coli [2], above 32 µg/mL; against Staphylococcus aureus [4] it was 8 µg/mL (≈ 16.5 µM); against Staphylococcus aureus [5] it was 8 µg/mL (≈ 16.5 µM); against Escherichia coli [10], 8 µg/mL (≈ 16.5 µM). Further, the MIC against Staphylococcus aureus [11] is 8 µg/mL (≈ 16.5 µM); with Escherichia coli [12], above 32 µg/mL; with Enterococcus faecium, 8 µg/mL (≈ 16.5 µM); in the experiment on Escherichia coli [17], above 32 µg/mL. Besides, the Activity (fold of control) in the experiment on Staphylococcus aureus [22] is 0.6; with Staphylococcus aureus [25], above 67; in the experiment with Staphylococcus aureus [26] it was 0.21; with Staphylococcus aureus [13], above 38; in the experiment on Staphylococcus aureus [27], above 10; with Staphylococcus aureus [19], 0.34. In addition, the inhibition result in the experiment on Staphylococcus aureus [23] is “Dose-dependent effect”. The IC50 in experiment [24] turned out to be 29 µM. Besides, the result in the experiment on Staphylococcus aureus [18] was Active. Further, in the experiment on Staphylococcus aureus [28], the outcome was inactive.

For the compound `CC(C)C[C@@H]1NC(=O)[C@@H](Cc2ccccc2)NC(=O)[C@H](CCN)NC(=O)[C@@H](NC(=O)[C@H](CCN)NC(=O)[C@@H](N)[C@@H](C)O)CCNC(=O)[C@H]([C@@H](C)O)NC(=O)[C@H](CCN)NC(=O)[C@H](CCN)NC1=O` [POLYMYXIN B NONAPEPTIDE] (H-T[Dab][Dab][Dab][dF]L[Dab][Dab]T; lactam 3-C), the minimum inhibitory concentration (MIC) in the experiment on Enterococcus faecalis was above 64 µg/mL; in the experiment with Staphylococcus aureus [1] it was above 64 µg/mL; in the experiment on Escherichia coli [2], 64 µg/mL (≈ 66.4 µM); in the experiment on Staphylococcus aureus [4], above 64 µg/mL; in the experiment with Staphylococcus aureus [5], above 64 µg/mL; with Escherichia coli [10], 16 µg/mL (≈ 16.6 µM). Moreover, the minimal inhibitory concentration (MIC) in the experiment with Staphylococcus aureus [11] was above 64 µg/mL; against Escherichia coli [12], 32 µg/mL (≈ 33.2 µM); in the experiment on Enterococcus faecium, above 64 µg/mL; against Escherichia coli [17] it was 64 µg/mL (≈ 66.4 µM).
